According to ChEMBL document CHEMBL4038306, “Development of an Aryloxazole Class of Hepatitis C Virus Inhibitors Targeting the Entry Stage of the Viral Replication Cycle” (J Med Chem, 2017):
Values after ≈ are worked out from the molar mass of the structure shown.

Experiments:
[1] = Kinetic solubility of the compound in pH 7.4 phosphate buffer; assay type: physicochemical; conditions: read-out: Kinetic_solubility
[2] = Permeability of the compound by PAMPA; assay type: physicochemical; conditions: for Papp: read-out: permeability
Method in brief: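 Passive diffusion measured by stirred double-sink PAMPA; permeability expressed in 10⁻⁶ cm/s.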

Cc1cccc(Cl)c1-c1nc(CN2CCC(C(=O)NCCCN3CCCC(C)C3)CC2)c(C)o1 (racemic)
solubility kinetic [1]: 52.6 µg/mL (≈ 108 µM) | Papp [2]: 651 ×10⁻⁶ cm/s

Cc1ccccc1-c1nc(CN2CCC(C(=O)NCCCN3CCC(C)(C)CC3)CC2)c(C)o1
solubility kinetic [1]: > 69 µg/mL | Papp [2]: 241 ×10⁻⁶ cm/s

Cc1ccccc1-c1nc(CN2CCC(C(=O)NCCCN3CCCC(C)C3)CC2)c(C)o1 (racemic)
solubility kinetic [1]: > 67 µg/mL

Cc1ccc(C)c(-c2nc(CN3CCC(C(=O)NCCCN4C[C@H](C)C[C@H](C)C4)CC3)c(C)o2)c1
solubility kinetic [1]: 56.1 µg/mL (≈ 117 µM)

Cc1oc(-c2c(Cl)cccc2Cl)nc1CN1CCC(C(=O)NCCCN2C[C@H](C)C[C@H](C)C2)CC1
solubility kinetic [1]: > 77 µg/mL

COc1cccc(OC)c1-c1nc(CN2CCC(C(=O)NCCCN3C[C@H](C)C[C@H](C)C3)CC2)c(C)o1
solubility kinetic [1]: > 76 µg/mL

Cc1ccccc1-c1nc(CN2CCC(C(=O)NCCCN3CCCC(C(C)C)C3)CC2)c(C)o1 (racemic)
solubility kinetic [1]: > 71 µg/mL

Cc1cccc(Cl)c1-c1nc(CN2CCC(C(=O)NCCCN3C[C@H](C)C[C@H](C)C3)CC2)c(C)o1
solubility kinetic [1]: > 74 µg/mL | Papp [2]: 196 ×10⁻⁶ cm/s

Cc1cc(-c2nc(CN3CCC(C(=O)NCCCN4C[C@H](C)C[C@H](C)C4)CC3)co2)ccc1F
solubility kinetic [1]: > 70 µg/mL | Papp [2]: 215 ×10⁻⁶ cm/s

Cc1cccc(C)c1-c1nc(CN2CCC(C(=O)NCCCN3C[C@H](C)C[C@H](C)C3)CC2)c(C)o1
solubility kinetic [1]: 55.9 µg/mL (≈ 116 µM) | Papp [2]: 254 ×10⁻⁶ cm/s

Cc1cccc(F)c1-c1nc(CN2CCC(C(=O)NCCCN3C[C@H](C)C[C@H](C)C3)CC2)c(C)o1
solubility kinetic [1]: > 72 µg/mL | Papp [2]: 234 ×10⁻⁶ cm/s

Cc1ccccc1-c1nc(CN2CCC(C(=O)N3CCN(C4CCN(C)CC4)CC3)CC2)c(C)o1
solubility kinetic [1]: > 71 µg/mL | Papp [2]: < 3.2 ×10⁻⁶ cm/s

Cc1ccccc1-c1nc(CN2CCC(C(=O)NCCCN3CCCC(CC(C)C)C3)CC2)c(C)o1 (racemic)
solubility kinetic [1]: 54.9 µg/mL (≈ 111 µM) | Papp [2]: 3 ×10⁻⁶ cm/s

Cc1oc(-c2c(C)c(C)c(C)c(C)c2C)nc1CN1CCC(C(=O)NCCCN2C[C@H](C)C[C@H](C)C2)CC1
Papp [2]: 455 ×10⁻⁶ cm/s

Cc1ccccc1-c1nc(CN2CCC(C(=O)NCCCN3CCCCC3)CC2)c(C)o1
solubility kinetic [1]: > 65 µg/mL | Papp [2]: 34.5 ×10⁻⁶ cm/s

Cc1oc(-c2c(Br)cccc2Br)nc1CN1CCC(C(=O)NCCCN2C[C@H](C)C[C@H](C)C2)CC1
solubility kinetic [1]: 62.4 µg/mL (≈ 102 µM) | Papp [2]: < 1 ×10⁻⁶ cm/s

CCN(CC)CCCCNC(=O)C1CCN(Cc2nc(-c3ccc(OC)c(OC)c3)oc2C)CC1
solubility kinetic [1]: > 72 µg/mL | Papp [2]: 10.4 ×10⁻⁶ cm/s

CC[C@@H]1C[C@H](CC)CN(CCCNC(=O)C2CCN(Cc3nc(-c4c(F)cccc4F)oc3C)CC2)C1
Papp [2]: 130 ×10⁻⁶ cm/s

Cc1oc(-c2c3ccccc3cc3ccccc23)nc1CN1CCC(C(=O)NCCCN2C[C@H](C)C[C@H](C)C2)CC1
solubility kinetic [1]: 62.1 µg/mL (≈ 112 µM)

Cc1oc(-c2ccc(Cl)cc2)nc1CN1CCC(C(=O)NCCCN2C[C@H](C)C[C@H](C)C2)CC1
solubility kinetic [1]: > 72 µg/mL | Papp [2]: > 635 ×10⁻⁶ cm/s

Cc1ccccc1-c1nc(CN2CCC(C(=O)NCCCCN3C[C@H](C)C[C@H](C)C3)CC2)c(C)o1
solubility kinetic [1]: > 71 µg/mL | Papp [2]: 288 ×10⁻⁶ cm/s

Cc1ccccc1-c1nc(CN2CCC(C(=O)NCCCN3C[C@H](C)C[C@@H](C)C3)CC2)c(C)o1 (racemic)
solubility kinetic [1]: > 69 µg/mL | Papp [2]: 554 ×10⁻⁶ cm/s

Cc1ccc(-c2nc(CN3CCC(C(=O)NCCCN4C[C@H](C)C[C@H](C)C4)CC3)c(C)o2)cc1C
solubility kinetic [1]: > 71 µg/mL | Papp [2]: 219 ×10⁻⁶ cm/s

Cc1ccccc1-c1nc(CN2CCC(C(=O)NCCN3C[C@H](C)C[C@H](C)C3)CC2)c(C)o1
solubility kinetic [1]: > 67 µg/mL | Papp [2]: 712 ×10⁻⁶ cm/s

COc1cccc(C)c1-c1nc(CN2CCC(C(=O)NCCCN3C[C@H](C)C[C@H](C)C3)CC2)c(C)o1
solubility kinetic [1]: > 73 µg/mL | Papp [2]: 198 ×10⁻⁶ cm/s

Cc1cc(-c2nc(CN3CCC(C(=O)NCCCN4CCC(C(C)C)CC4)CC3)co2)ccc1F
solubility kinetic [1]: > 72 µg/mL | Papp [2]: 276 ×10⁻⁶ cm/s

Cc1ccc2ccccc2c1-c1nc(CN2CCC(C(=O)NCCCN3C[C@H](C)C[C@H](C)C3)CC2)c(C)o1
solubility kinetic [1]: > 76 µg/mL | Papp [2]: 547 ×10⁻⁶ cm/s

Cc1ccccc1-c1nc(CN2CCC(C(=O)NCCCN3CCC(C(C)C)CC3)CC2)c(C)o1
solubility kinetic [1]: > 71 µg/mL | Papp [2]: 396 ×10⁻⁶ cm/s

Cc1ccccc1-c1nc(CN2CCC(C(=O)NCCCN3CCOCC3)CC2)c(C)o1
solubility kinetic [1]: > 65 µg/mL | Papp [2]: 432 ×10⁻⁶ cm/s

CC[C@@H]1C[C@H](CC)CN(CCCNC(=O)C2CCN(Cc3nc(-c4ccccc4C)oc3C)CC2)C1
permeability [2]: 1267 ×10⁻⁶ cm/s

Cc1oc(-c2c(Cl)cccc2Br)nc1CN1CCC(C(=O)NCCCN2C[C@H](C)C[C@H](C)C2)CC1
solubility kinetic [1]: > 83 µg/mL

Cc1ccccc1-c1nc(CN2CCC(C(=O)N3CCN(CCN(C)C)CC3)CC2)c(C)o1
solubility kinetic [1]: > 67 µg/mL | Papp [2]: 14 ×10⁻⁶ cm/s

Cc1ccccc1-c1nc(CN2CCC(C(=O)NCCCN3CCC(C)CC3)CC2)c(C)o1
solubility kinetic [1]: > 67 µg/mL | Papp [2]: 425 ×10⁻⁶ cm/s

Cc1ccccc1-c1nc(CN2CCC(C(=O)NCCCN3CC4CCCC(C4)C3)CC2)c(C)o1
solubility kinetic [1]: > 71 µg/mL | Papp [2]: 331 ×10⁻⁶ cm/s

COc1ccc(-c2nc(CN3CCC(C(=O)NCCCN4C[C@H](C)C[C@H](C)C4)CC3)c(C)o2)cc1OC
solubility kinetic [1]: > 76 µg/mL | Papp [2]: 81.9 ×10⁻⁶ cm/s

Cc1cccc(Cl)c1-c1nc(CN2CCC(C(=O)NCCCN3CCC(C)(C)CC3)CC2)c(C)o1
solubility kinetic [1]: > 74 µg/mL

Cc1oc(-c2cccc3ccccc23)nc1CN1CCC(C(=O)NCCCN2C[C@H](C)C[C@H](C)C2)CC1
solubility kinetic [1]: > 74 µg/mL

CCCN(CCC)CCNC(=O)C1CCN(Cc2nc(-c3ccccc3C)oc2C)CC1
solubility kinetic [1]: > 65 µg/mL | Papp [2]: 913 ×10⁻⁶ cm/s

CCc1ccccc1-c1nc(CN2CCC(C(=O)NCCCN3C[C@H](C)C[C@H](C)C3)CC2)c(C)o1
solubility kinetic [1]: 55.9 µg/mL (≈ 116 µM) | Papp [2]: 106 ×10⁻⁶ cm/s

Cc1cccc(Cl)c1-c1nc(CN2CCC(C(=O)NCCCN3CCC(C(C)C)CC3)CC2)c(C)o1
solubility kinetic [1]: > 76 µg/mL

Cc1ccccc1-c1nc(CN2CCC(C(=O)NCCCN3C[C@H](C)C[C@H](C)C3)CC2)c(C)o1
solubility kinetic [1]: 53.9 µg/mL (≈ 115 µM) | Papp [2]: 489 ×10⁻⁶ cm/s

Cc1cc(C)cc(-c2nc(CN3CCC(C(=O)NCCCN4C[C@H](C)C[C@H](C)C4)CC3)c(C)o2)c1
solubility kinetic [1]: > 71 µg/mL | Papp [2]: 864 ×10⁻⁶ cm/s

Cc1oc(-c2c(Cl)cccc2C(F)(F)F)nc1CN1CCC(C(=O)NCCCN2C[C@H](C)C[C@H](C)C2)CC1
solubility kinetic [1]: 65.1 µg/mL (≈ 117 µM)

Cc1ccccc1-c1nc(CN2CCC(C(=O)NCCCN3C[C@H](C)C[C@H](C)C3)CC2)c(C)s1
solubility kinetic [1]: > 71 µg/mL

Cc1oc(-c2c(F)cccc2F)nc1CN1CCC(C(=O)NCCCN2C[C@H](C)C[C@H](C)C2)CC1
solubility kinetic [1]: > 72 µg/mL | Papp [2]: 82.4 ×10⁻⁶ cm/s

Cc1oc(-c2ccccc2Cl)nc1CN1CCC(C(=O)NCCCN2C[C@H](C)C[C@H](C)C2)CC1
solubility kinetic [1]: > 72 µg/mL | Papp [2]: 352 ×10⁻⁶ cm/s

Cc1oc(-c2cccc(Cl)c2)nc1CN1CCC(C(=O)NCCCN2C[C@H](C)C[C@H](C)C2)CC1
solubility kinetic [1]: > 72 µg/mL | Papp [2]: 615 ×10⁻⁶ cm/s

Cc1ccc(-c2nc(CN3CCC(C(=O)NCCCN4C[C@H](C)C[C@H](C)C4)CC3)c(C)o2)cc1
solubility kinetic [1]: > 69 µg/mL | Papp [2]: 274 ×10⁻⁶ cm/s

Cc1ccc(-c2nc(CN3CCC(C(=O)NCCCN4C[C@H](C)C[C@H](C)C4)CC3)c(C)o2)c(C)c1
solubility kinetic [1]: > 71 µg/mL | Papp [2]: 353 ×10⁻⁶ cm/s

Cc1cccc(-c2nc(CN3CCC(C(=O)NCCCN4C[C@H](C)C[C@H](C)C4)CC3)c(C)o2)c1
solubility kinetic [1]: > 69 µg/mL | Papp [2]: 279 ×10⁻⁶ cm/s

COc1cccc(F)c1-c1nc(CN2CCC(C(=O)NCCCN3C[C@H](C)C[C@H](C)C3)CC2)c(C)o1
solubility kinetic [1]: > 74 µg/mL

Cc1ccccc1-c1nc(CN2CCC(C(=O)NCCCN3[C@H](C)CCC[C@@H]3C)CC2)c(C)o1
solubility kinetic [1]: > 69 µg/mL | Papp [2]: 55.4 ×10⁻⁶ cm/s

COc1cccc(Br)c1-c1nc(CN2CCC(C(=O)NCCCN3C[C@H](C)C[C@H](C)C3)CC2)c(C)o1
solubility kinetic [1]: > 83 µg/mL | Papp [2]: 245 ×10⁻⁶ cm/s

COc1cccc(Cl)c1-c1nc(CN2CCC(C(=O)NCCCN3C[C@H](C)C[C@H](C)C3)CC2)c(C)o1
solubility kinetic [1]: > 76 µg/mL | Papp [2]: 51 ×10⁻⁶ cm/s

Cc1ccccc1-c1nc(CN2CCC(C(=O)NCCCN3CC(C)(C)CC(C)(C)C3)CC2)c(C)o1
Papp [2]: > 1400 ×10⁻⁶ cm/s
